# Test results reported in ChEMBL document CHEMBL1932938, “From COX-2 inhibitor nimesulide to potent anti-cancer agent: synthesis, in vitro, in vivo and pharmacokinetic evaluation” (Eur J Med Chem, 2012).
# Legend:
# Format in all cases: functional
# SK-BR-3 [1] = assay: Cell cycle arrest in human SK-BR-3 cells assessed as accumulation at G1 phase at 0.10 uM after 12 hrs using propidium iodide staining by FACS analysis
# Summary of the method: (§1)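 SKBR-3 cells in RPMI1640 with 10% heat-inactivated FBS at 37 °C and 5% CO₂ were treated for the stated times. Cells were fixed overnight in 70% EtOH at −20 °C, then stained with propidium iodide buffer (38 mM sodium citrate pH 7.5, 69 µM PI, 120 µg/mL RNase A) for 15 min at room temperature in the dark. Up to 1×10⁴ gated cells were analyzed by flow cytometry, giving percent distribution per phase.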
# SK-BR-3 [2] = assay: Cell cycle arrest in human SK-BR-3 cells assessed as accumulation at G2/M phase at 0.10 uM after 12 hrs using propidium iodide staining by FACS analysis; summary of the method: as §1
# SK-BR-3 [3] = assay: Cell cycle arrest in human SK-BR-3 cells assessed as accumulation at Sub-G1 phase at 0.50 uM after 12 hrs using propidium iodide staining by FACS analysis
# SK-BR-3 [4] = assay: Cell cycle arrest in human SK-BR-3 cells assessed as accumulation at G2/M phase at 0.10 uM after 18 hrs using propidium iodide staining by FACS analysis; summary of the method: as §1
# SK-BR-3 [5] = assay: Cell cycle arrest in human SK-BR-3 cells assessed as accumulation at S phase at 0.50 uM after 18 hrs using propidium iodide staining by FACS analysis
# SK-BR-3 [6] = assay: Cell cycle arrest in human SK-BR-3 cells assessed as accumulation at G2/M phase at 0.50 uM after 18 hrs using propidium iodide staining by FACS analysis; summary of the method: as §1
# SK-BR-3 [7] = assay: Cell cycle arrest in human SK-BR-3 cells assessed as accumulation at G2/M phase at 5 uM after 18 hrs using propidium iodide staining by FACS analysis; summary of the method: as §1
# SK-BR-3 [8] = assay: Cell cycle arrest in human SK-BR-3 cells assessed as accumulation at G2/M phase at 0.10 uM after 24 hrs using propidium iodide staining by FACS analysis; summary of the method: as §1
# SK-BR-3 [9] = assay: Cell cycle arrest in human SK-BR-3 cells assessed as accumulation at Sub-G1 phase at 5 uM after 24 hrs using propidium iodide staining by FACS analysis
# CCRF-CEM = assay: Growth inhibition of human CCRF-CEM cells after 48 hrs by SRB assay
# K562 = assay: Growth inhibition of human K562 cells after 48 hrs by SRB assay
# NCI-H226 = assay: Growth inhibition of human NCI-H226 cells after 48 hrs by SRB assay
# HT-29 = assay: Growth inhibition of human HT-29 cells after 48 hrs by SRB assay
# KM12 = assay: Growth inhibition of human KM12 cells after 48 hrs by SRB assay
# SW-620 = assay: Growth inhibition of human SW620 cells after 48 hrs by SRB assay
# SF-539 = assay: Growth inhibition of human SF539 cells after 48 hrs by SRB assay
# U-251 = assay: Growth inhibition of human U251 cells after 48 hrs by SRB assay
# Malme-3M = assay: Growth inhibition of human MALME-3M cells after 48 hrs by SRB assay
# M14 = assay: Growth inhibition of human M14 cells after 48 hrs by SRB assay
# SK-OV-3 = assay: Growth inhibition of human SKOV3 cells after 48 hrs by SRB assay
# DU-145 = assay: Growth inhibition of human DU145 cells after 48 hrs by SRB assay
# SK-BR-3 [10] = assay: Cell cycle arrest in human SK-BR-3 cells assessed as accumulation at G2/M phase at 0.50 uM after 3 hrs using propidium iodide staining by FACS analysis; summary of the method: as §1
# SK-BR-3 [11] = assay: Cell cycle arrest in human SK-BR-3 cells assessed as accumulation at G1 phase at 0.50 uM after 3 hrs using propidium iodide staining by FACS analysis; summary of the method: as §1
# SK-BR-3 [12] = assay: Cell cycle arrest in human SK-BR-3 cells assessed as accumulation at Sub-G1 phase at 0.50 uM after 3 hrs using propidium iodide staining by FACS analysis
# SK-BR-3 [13] = assay: Cell cycle arrest in human SK-BR-3 cells assessed as accumulation at G1 phase at 5 uM after 6 hrs using propidium iodide staining by FACS analysis; summary of the method: as §1
# SK-BR-3 [14] = assay: Cell cycle arrest in human SK-BR-3 cells assessed as accumulation at Sub-G1 phase at 0.10 uM after 12 hrs using propidium iodide staining by FACS analysis
# [15] = read-out: LC50 (the source's name)
smiles,measurement,setting,value
Cc1ccc(C)c(COc2cc(NC(=O)c3ccc4c(c3)OCO4)ccc2N(C)S(C)(=O)=O)c1,Activity,SK-BR-3 [1],73.14%
same,Activity,SK-BR-3 [2],12.05%
same,Activity,SK-BR-3 [3],6.36%
same,Activity,SK-BR-3 [4],9.71%
same,Activity,SK-BR-3 [5],7.28%
same,Activity,SK-BR-3 [6],22.27%
same,Activity,SK-BR-3 [7],21.8%
same,Activity,SK-BR-3 [8],11.23%
same,Activity,SK-BR-3 [9],27.62%
same,GI50,CCRF-CEM,0.0485 µM
same,TGI,CCRF-CEM,> 100 µM
same,growth inhibition (GI),CCRF-CEM,Dose-dependent effect
same,CC50,CCRF-CEM; [15],> 100 µM
same,growth inhibition (GI),K562,Dose-dependent effect
same,GI50,"K562; K562, 48 h",0.0403 µM
same,TGI,"K562; K562, 48 h",> 100 µM
same,CC50,"K562; K562, 48 h, read-out: LC50 (the source's name)",> 100 µM
same,growth inhibition (GI),NCI-H226,Dose-dependent effect
same,GI50,"NCI-H226; NCI-H226, 48 h",0.686 µM
same,TGI,"NCI-H226; NCI-H226, 48 h",> 100 µM
same,CC50,"NCI-H226; NCI-H226, 48 h, read-out: LC50 (the source's name)",> 100 µM
same,growth inhibition (GI),HT-29,Dose-dependent effect
same,GI50,"HT-29; HT-29, 48 h",0.0772 µM
same,TGI,"HT-29; HT-29, 48 h",0.419 µM
same,CC50,"HT-29; HT-29, 48 h, read-out: LC50 (the source's name)",> 100 µM
same,growth inhibition (GI),KM12,Dose-dependent effect
same,GI50,"KM12; KM12, 48 h",0.0855 µM
same,TGI,"KM12; KM12, 48 h",1.13 µM
same,CC50,"KM12; KM12, 48 h, read-out: LC50 (the source's name)",> 100 µM
same,growth inhibition (GI),SW-620,Dose-dependent effect
same,GI50,"SW-620; SW-620, 48 h",0.112 µM
same,TGI,"SW-620; SW-620, 48 h",> 100 µM
same,CC50,"SW-620; SW-620, 48 h, read-out: LC50 (the source's name)",> 100 µM
same,growth inhibition (GI),SF-539,Dose-dependent effect
same,GI50,"SF-539; SF-539, 48 h",0.125 µM
same,CC50,"SF-539; SF-539, 48 h, read-out: LC50 (the source's name)",> 100 µM
same,growth inhibition (GI),U-251,Dose-dependent effect
same,GI50,"U-251; U-251, 48 h",0.266 µM
same,TGI,"U-251; U-251, 48 h",21.9 µM
same,CC50,"U-251; U-251, 48 h, read-out: LC50 (the source's name)",> 100 µM
same,GI50,Malme-3M,0.229 µM
same,TGI,Malme-3M,> 100 µM
same,growth inhibition (GI),Malme-3M,Dose-dependent effect
same,CC50,Malme-3M; [15],> 100 µM
same,growth inhibition (GI),M14,Dose-dependent effect
same,GI50,"M14; M14, 48 h",0.0757 µM
same,TGI,"M14; M14, 48 h",0.669 µM
same,CC50,"M14; M14, 48 h, read-out: LC50 (the source's name)",> 100 µM
same,growth inhibition (GI),SK-OV-3,Dose-dependent effect
same,GI50,"SK-OV-3; SK-OV-3, 48 h",0.285 µM
same,TGI,"SK-OV-3; SK-OV-3, 48 h",> 100 µM
same,CC50,"SK-OV-3; SK-OV-3, 48 h, read-out: LC50 (the source's name)",> 100 µM
same,growth inhibition (GI),DU-145,Dose-dependent effect
same,GI50,"DU-145; DU-145, 48 h",0.159 µM
same,TGI,"DU-145; DU-145, 48 h",0.457 µM
same,CC50,"DU-145; DU-145, 48 h, read-out: LC50 (the source's name)",> 100 µM
same,Activity,SK-BR-3 [10],11.54%
same,Activity,SK-BR-3 [11],67.14%
same,Activity,SK-BR-3 [12],3.43%
same,Activity,SK-BR-3 [13],64.76%
same,Activity,SK-BR-3 [14],5.27%
